Data reported in ChEMBL document CHEMBL1124335, “5-Isoquinolinesulfonamide derivatives. 1. Synthesis and vasodilatory activity of N-(2-guanidinoethyl)-5-isoquinolinesulfonamide derivatives” (1989).

Key:
Canis familiaris [1] = experiment: Increasing effect on femoral blood flow (FBF) in femoral artery of anesthetized dogs.; assay type: functional, Canis lupus familiaris
Outline: (§1)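 Anesthetized dogs, trachea intubated and ventilated at 12-16 cycles/min, with tidal volume set to hold arterial pH, pCO2 and pO2 within physiological limits. Body temperature kept at 37-38 °C. Drug given locally intra-arterially into the femoral artery, at least three doses per compound. Trapidil 100 μg was given before and after as reference. Femoral blood flow increase read from at least three dose-response curves. Expressed as equieffective dose ratio versus trapidil (mg/mg).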

Canis familiaris [2] = experiment: Compound was evaluated for increasing effect on femoral blood flow (FBF) in femoral artery of anesthetized dogs, compared to Trapidil; No detectable vasodilation; assay type: functional, organism-based; conditions: Canis lupus familiaris; outline: as §1
Canis familiaris [3] = experiment: Compound was evaluated for increasing effect on femoral blood flow (FBF) in femoral artery of anesthetized dogs, compared to Trapidil; ND is no detectable vasodilation.; assay type: functional, organism-based; conditions: Canis lupus familiaris; outline: as §1

Cl.N=C(N)NCCCNS(=O)(=O)c1cccc2cnccc12
Equieffective dose ratio vs trapidil for femoral blood flow increase (Canis familiaris [1]): 4.3

Cl.N#CNC(=N)NCCNS(=O)(=O)c1cccc2cnccc12
Equieffective dose ratio vs trapidil for femoral blood flow increase (Canis familiaris [1]): >50

Cl.N=C(N)NCCCCNS(=O)(=O)c1cccc2cnccc12
Equieffective dose ratio vs trapidil for femoral blood flow increase (Canis familiaris [1]): 16

CN(CCN=C(N)N)S(=O)(=O)c1cccc2cnccc12.Cl
Equieffective dose ratio vs trapidil for femoral blood flow increase (Canis familiaris [1]): 1.8

Cl.N=C(N)N1CCN(S(=O)(=O)c2cccc3cnccc23)CC1
Equieffective dose ratio vs trapidil for femoral blood flow increase (Canis familiaris [1]): 0.62

CN(CCNS(=O)(=O)c1cccc2cnccc12)C(=N)N.Cl
Equieffective dose ratio vs trapidil for femoral blood flow increase (Canis familiaris [1]): 1.1

Cl.N/C(=N\CCNS(=O)(=O)c1cccc2cnccc12)N[N+](=O)[O-]
Equieffective dose ratio vs trapidil for femoral blood flow increase (Canis familiaris [1]): >10

Cl.N=C(N)NCCNS(=O)(=O)c1cccc2cnccc12
Equieffective dose ratio vs trapidil for femoral blood flow increase (Canis familiaris [1]): 1.7

N=C(N)NNS(=O)(=O)c1cccc2cnccc12
FBF (Canis familiaris [2]): No detectable vasodilation

Cl.O=S(=O)(NCCN=C(Nc1ccccc1)Nc1ccccc1)c1cccc2cnccc12
Equieffective dose ratio vs trapidil for femoral blood flow increase (Canis familiaris [1]): >50

Cl.O=S(=O)(NCCNc1ncccn1)c1cccc2cnccc12
Equieffective dose ratio vs trapidil for femoral blood flow increase (Canis familiaris [1]): >30

CNC(=N)NCCNS(=O)(=O)c1cccc2cnccc12
FBF (Canis familiaris [3]): No detectable vasodilation

Cl.N=C(N)NCCCCCCNS(=O)(=O)c1cccc2cnccc12
Equieffective dose ratio vs trapidil for femoral blood flow increase (Canis familiaris [1]): 3.8

CC1CN(S(=O)(=O)c2cccc3cnccc23)C(C)CN1C(=N)N.Cl (stereo not drawn)
Equieffective dose ratio vs trapidil for femoral blood flow increase (Canis familiaris [1]): 1.6

Cl.O=S(=O)(NCCNC1=NCCN1)c1cccc2cnccc12
Equieffective dose ratio vs trapidil for femoral blood flow increase (Canis familiaris [1]): 24

Cl.N=C(N)N1CCCN(S(=O)(=O)c2cccc3cnccc23)CC1
Equieffective dose ratio vs trapidil for femoral blood flow increase (Canis familiaris [1]): 0.19

COc1ccc([C@@H]2Sc3ccccc3N(CCN(C)C)C(=O)[C@@H]2OC(C)=O)cc1.Cl [DILTIAZEM HYDROCHLORIDE]
Equieffective dose ratio vs trapidil for femoral blood flow increase (Canis familiaris [1]): 0.21

C/N=C(\NC)NCCNS(=O)(=O)c1cccc2cnccc12.Cl
Equieffective dose ratio vs trapidil for femoral blood flow increase (Canis familiaris [1]): >50
